Where no end group is shown, it is not given here.
B1: G2BR peptide (Ube2g2 binding region of gp78, amino acids 574-600) (peptide, UniProt Q9UKV5 574-600, looked up)
peptide: SADERQRMLVQRKDELLQQARKRFLNK
B3: Ube2g2 (enzyme)
chain: MAGTALKRLMAEYKQLTLNPPEGIVAGPMNEENFFEWEALIMGPEDTCFEFGVFPAILSFPLDYPLSPPKMRFTCEMFHPNIYPDGRVCISILHAPGDDPMGYESSAERWSPVQSVEKILLSVVSMLAEPNDESGANVDASKMWRDDREQFYKIAKQIVQKSLGL

How the values were obtained:
Ube2g2 [1] = target: Ube2g2 (UniProt P60604); assay: NMR titration
Ube2g2 [2] = target: Ube2g2 (UniProt P60604); assay: ITC
UbcH5B = assay: Ubiquitylation by HsHRD1, Trc8 and GST-gp78CΔ577-643 with UbcH5B as E2; format: biochemical; details: HsHRD1, Trc8 and GST-gp78CΔ577-643, UbcH5B as E2, G2BR added
Method in brief: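 GST fusions of the HsHRD1 or Trc8 cytoplasmic tails, or of truncated gp78, were bound to glutathione Sepharose. They were incubated 90 min with E1 and the indicated E2, with or without the indicated peptides. Beads were then washed, and bead-bound ubiquitylated material was resolved by SDS-PAGE and immunoblotted with anti-ubiquitin.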

GST-gp78CΔ577-643 = assay: Autoubiquitylation of GST-gp78CΔ577-643 with Ube2g2; format: biochemical, human; details: GST-gp78CΔ577-643, bead-bound, Ube2g2, E1; anti-ubiquitin immunoblot
Method in brief: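 Glutathione Sepharose-bound GST fusion of the gp78 cytoplasmic tail truncated at aa 577, at the start of the G2BR, is incubated 90 min with Ube2g2 and E1, with or without synthetic or recombinant G2BR-derived peptides added in trans. After washing, ubiquitylated bead-bound material is resolved by SDS-PAGE and immunoblotted with anti-ubiquitin.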

gp78 RING finger = assay: Binding of G2BR to gp78 RING finger; design: species or system human; details: in the gp78 RING finger:Ube2g2:G2BR complex, separate binding experiments
Ube2g2Δ96-108 [3] = assay: Ubiquitin loading of Ube2g2Δ96-108; format: biochemical; details: Ube2g2Δ96-108, printed 'almost 75%'; 4 μM G2BR, 30°C
Ube2g2:RING finger = assay: Fraction of Ube2g2 bound to gp78 RING finger in discharge reactions; format: binding; details: 8 μM gp78 RING finger, peptide 4 μM
Ube2g2 [4] = target: T1, Ube2g2 (Homo sapiens, UniProt P60604); assay: NMR titration of Ube2g2 with G2BR peptides; format: binding; details: peptide with Ube2g2, 50 mM Tris, 2 mM TCEP, pH 7.5, 25°C
T1 sequence (P60604 1-165): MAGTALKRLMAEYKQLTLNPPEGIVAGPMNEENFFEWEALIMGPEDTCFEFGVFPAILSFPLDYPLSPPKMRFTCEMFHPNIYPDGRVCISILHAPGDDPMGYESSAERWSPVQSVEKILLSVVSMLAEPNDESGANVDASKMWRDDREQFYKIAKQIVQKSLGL
Method in brief: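 Samples are in 50 mM Tris, 2 mM TCEP, pH 7.5, run at 25°C on 600 and 800 MHz spectrometers with triple-resonance cryoprobes. G2BR peptide is titrated into Ube2g2 and chemical shift perturbations of Ube2g2 resonances are mapped, backed by intermolecular NOESY, to define the binding surface.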

Ub-GFP-His6 = assay: Ubiquitylation of Ub-GFP-His6 by gp78 cytoplasmic domain constructs; format: biochemical; details: ~500 nM Ub-GFP-His6, Flag-tagged ubiquitin
Method in brief: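 Purified, bacterially expressed Ub-GFP-His6 (~500 nM) served as substrate for glutathione Sepharose-bound GST-gp78 lacking aa 577-643. Reactions were stopped with 2% SDS (final). After 10 min, samples were diluted to 0.1% SDS with 8 M urea in 50 mM Tris pH 7.4. Substrate was recovered on Ni2+ beads, washed, eluted and resolved by SDS-PAGE. In controls, substrate was added after termination; some reactions ran 60 min.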

Ube2g2Δ96-108 [5] = assay: Binding of G2BR to Ube2g2Δ96-108
Ube2g2 [6] = target: T1, Ube2g2; assay: Ubiquitin loading of Ube2g2; format: biochemical
Ube2g2:G2BR complex [7] = target: T2, Ube2g2:G2BR complex (Homo sapiens, UniProt P60604+Q9UKV5); assay: NMR titration of Ube2g2:G2BR complex with gp78 RING finger; format: binding; details: for NMR Exchange timescale: Ube2g2:G2BR complex, pH 7.5, 25°C
T2 sequence (P60604 1-165): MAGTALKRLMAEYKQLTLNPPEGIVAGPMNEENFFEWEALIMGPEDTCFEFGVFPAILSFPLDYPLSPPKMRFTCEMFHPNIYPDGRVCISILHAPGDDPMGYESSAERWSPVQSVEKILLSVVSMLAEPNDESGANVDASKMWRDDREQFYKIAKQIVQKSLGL
T2 sequence (Q9UKV5 574-600 partner limits assumed): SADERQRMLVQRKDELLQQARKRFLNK
Method in brief: (§1)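 Purified gp78 RING finger is titrated into free Ube2g2 or the Ube2g2:G2BR complex in 50 mM Tris, 2 mM TCEP, pH 7.5, at 25°C, using 600 and 800 MHz spectrometers. Shifts of Ube2g2 peaks from free toward bound positions are followed. Kd comes from fitting peak positions against ligand:protein concentration.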

Ube2g2 [8] = target: T1, Ube2g2; assay: ITC of Ube2g2 with G2BR peptides; format: binding
Ube2g2:G2BRΔN complex = Ube2g2:G2BRΔN complex (UniProt P60604); assay: NMR titration
UbcH5C = details: ref Brzovic et al., 2006; cited from earlier work
Ube2g2 [9] = target: B3; assay: ITC
Ube2g2 [10] = target: B3; assay: NMR titration
Ube2g2 [11] = target: B3; assay: ITC; remark: listed apart in the source
Ube2g2:G2BRΔN = assay: NMR titration of Ube2g2:G2BRΔN complex with gp78 RING finger; format: binding; details: Ube2g2 in presence of G2BRΔN, pH 7.5, 25°C
Method in brief: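 For the NMR titration, samples were in 50 mM Tris, 2 mM TCEP, pH 7.5, at 25°C, on 600 and 800 MHz spectrometers with cryoprobes. gp78 RING finger was added stepwise, and Ube2g2 peak shifts from the free toward the bound position were followed. Kd was obtained by fitting peak positions against ligand:protein concentration ratio.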

Ube2g2~Ub = Ube2g2~Ub (Homo sapiens, UniProt P60604); assay: Discharge of ubiquitin from Ube2g2~Ub; format: biochemical; details: 8 μM gp78 RING finger, Ub 80 μM, 50 mM Tris pH 7.4, 25°C
Ube2g2 [12] = target: B3; assay: NMR titration; remark: listed apart in the source
Ube2g2:G2BR complex [13] = target: T3, Ube2g2:G2BR complex ( | human, UniProt P60604 1-165; Q9UKV5 574-600); assay: NMR titration
T3 sequence 1: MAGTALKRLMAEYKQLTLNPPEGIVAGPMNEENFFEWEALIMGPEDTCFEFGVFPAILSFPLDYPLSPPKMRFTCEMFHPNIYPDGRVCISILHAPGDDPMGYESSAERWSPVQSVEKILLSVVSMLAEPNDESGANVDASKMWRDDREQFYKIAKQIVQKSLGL
T3 sequence 2: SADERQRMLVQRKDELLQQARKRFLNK

Ube2g2 [14] = target: T1, Ube2g2; assay: NMR titration of Ube2g2 with gp78 RING finger; format: binding; details: Ube2g2 without G2BR, pH 7.5, 25°C
Method in brief: as §1

[15] = target: B1; assay: NMR titration

Molecule G2BRΔC (peptide) has a Kd (Ube2g2 [1]) of 192 µM.

For G2BRΔN (peptide), the Kd (Ube2g2 [2]) was 0.74 µM and the dH (Ube2g2 [2]) was -2.34 kcal/mol.

In the case of SADERQRMLVQRKDELLQQARKRFLNK [G2BR], the “effect on ubiquitylation with UbcH5B” value (UbcH5B) is reported as “not increased”, the “effect of peptide in trans on ubiquitylation of truncated gp78” value (GST-gp78CΔ577-643) is reported as “marked increase in ubiquitylation of truncated gp78” and the “RING finger - G2BR direct interaction” value (gp78 RING finger) is reported as “do not directly interact”. The “decrease of the G2BR effect on ubiquitin loading by deletion of aa 96-108” value (Ube2g2Δ96-108 [3]) was roughly 75%, the “Ube2g2 bound (Ube2g2:RING finger)” value (Ube2g2:RING finger) was greater than 50% and the “NMR Exchange timescale” value (Ube2g2 [4]) was “slow exchange and slow”. For the same molecule, the “effect of G2BR on ubiquitylation of Ub-GFP-His6 by GST-gp78CΔ577-643” value (Ub-GFP-His6) was “substantially increased”, the “G2BR binding to Ube2g2Δ96-108” value (Ube2g2Δ96-108 [5]) was “G2BR binding was retained” and the “E2 loading with ubiquitin” value (Ube2g2 [6]; 12°C, with G2BR) was “almost no detectable loading”. The “effect on rate of E2 loading with ubiquitin” value (Ube2g2 [6]; 30°C, 4 μM (saturating) peptide, 100 nM E1, Ub K0, versus Scr, average of two experiments) was “marked decrease in the rate of E2 loading”, the “formation of Ube2g2~Ub” value (Ube2g2 [6]; in presence of G2BR (discussion)) was “substantial delay in formation of Ube2g2~Ub” and the “increase in affinity between the E2 and RING finger caused by G2BR binding” value (Ube2g2:G2BR complex [7]; Ube2g2:G2BR versus Ube2g2, abstract) was ~ 50 fold. For the same molecule, the “ΔG (free energy change)” value (Ube2g2 [8]; ITC, 25°C) was -10.45 kcal/mol, the ΔH (Ube2g2 [8]; ITC, 25°C) was -56.3(±0.01) kJ mol^-1 and the ΔS (Ube2g2 [8]; ITC, 25°C) was -41.8(±0.04) J K^-1 mol^-1T^-1. For the same molecule, the “higher affinity for Ube2g2 of G2BR than of ubiquitin” value (Ube2g2 [8]; versus ubiquitin (~300 μM)) was “over 10,000 fold”.

Molecule “gp78 RING finger (aa 313-380) (from UniProt Q9UKV5 313-380) (domain or fragment)” has a Kd (Ube2g2:G2BRΔN complex) of 29 µM.

In the case of ubiquitin, the Kd (UbcH5C) is listed as roughly 300 µM.

With B1 the “stoichiometry N” value (Ube2g2 [9]) was 1, the Kd (Ube2g2 [10]) was less than 1 µM and the Kd (Ube2g2 [11]) was 0.021 ± 0.004 µM. The dH (Ube2g2 [11]) was -13.456 ± 0.00239 kcal/mol.

B2: gp78 RING finger (aa 313-380) (domain or fragment, human, UniProt Q9UKV5 313-380, looked up)
chain: KNYLRVVGNMEARFAVATPEELAVNNDDCAICWDSMQAARKLPCGHLFHNSCLRSWLEQDTSCPTCRM
With B2 the Kd (Ube2g2:G2BRΔN; 50 mM Tris, 2 mM TCEP) was 29 µM, the “NMR Exchange timescale” value (Ube2g2:G2BRΔN) was “fast” and the “loss of Ub-bound Ube2g2” value (Ube2g2~Ub) was “markedly accelerated”. For the same molecule, the Kd (Ube2g2 [12]) was 144 ± 10 µM, the Kd (Ube2g2:G2BR complex [13]) was 3 ± 1 µM and the “NMR Exchange timescale” value (Ube2g2:G2BR complex [7]) was “fast exchange”. For the same molecule, the “NMR Exchange timescale” value (Ube2g2:G2BR complex [7]; listed as gp78-RING) was “fast”, the “decrease of Kd of gp78 RING finger for Ube2g2 in presence of G2BR” value (Ube2g2:G2BR complex [7]; Ube2g2:G2BR versus Ube2g2) was ~ 48 fold and the “NMR Exchange timescale” value (Ube2g2 [14]) was “fast exchange”. The “NMR Exchange timescale” value (Ube2g2 [14]; listed as gp78-RING) was “fast”.

In the case of B3, the “stoichiometry N” value [15] is reported as 1.
